Data as given in ChEMBL document CHEMBL5303300, “EUbOPEN Chemogenomics Library - Multiplex” (2023).
Values joined by “and” are separate entries in the source; they are usually repeats but may differ in a detail not shown here. Equal values may be shown once.

Columns and labels:
[1] = test system: Fibroblast; assay: Multiplex assay against human fibroblast; type: toxicity, cell-based; settings: number of replicates 2
Outline: (§1)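 Per cents of healthy-nucleus cells form the tubulin, mitochondrial-mass and membrane-permeability phenotype values. Live cells were stained at seeding with Hoechst33342, BioTracker Green Microtubule Cytoskeleton Dye, MitoTracker Red and Annexin V Alexa Fluor 680. After compound addition they were imaged on a CQ1 microscope at 37°C and 5% CO2, and CellPathfinder machine-learning gating split them into Hoechst high-intensity objects or normal cells, normal cells into healthy, pyknosed or fragmented nuclei, and pyknosed cells into mitotic or apoptotic.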

[2] = test system: HEK-293T; assay: Multiplex assay against HEK293T; type: toxicity, cell-based; settings: human, number of replicates 2; outline: as §1
[3] = 24 h, 10 µM, compound concentration 10 uM
[4] = 48 h, 1 µM, compound concentration 1 uM
[5] = 48 h, 10 µM, compound concentration 10 uM
[6] = 12 h, 1 µM, compound concentration 1 uM
[7] = 12 h, 10 µM, compound concentration 10 uM
[8] = 24 h, 1 µM, compound concentration 1 uM

## O=C(Nc1ccc(Cl)c(-c2ccccn2)c1)c1cccc(COc2ccc(Br)cc2CNCCO)c1.O=CO
[1]; [3]
  Population Mitotic Cells (%): 23% and 18%
  Population Normal (%): 99% and 98%
  Population Pyknosed Nuclei (%): 49% and 47%
  Population Tubulin-Different-Phenotype (%): 82%
  Total Cell Count: 238 and 280
[1]; [4]
  Population Apoptotic (%): 61% and 78%
  Population Fragmented Nuclei (%): 9% and 12%
  Population Healthy Nuclei (%): 72% and 64%
  Population Hoechst High Intensity Objects (%): 1%
  Population Membrane Permeable-Phenotype (%): 4% and 5%
  Population Mitochondria Different-Phenotype (%): 3% and 8%
  Population Mitotic Cells (%): 38% and 21%
  Population Normal (%): 98%
  Population Pyknosed Nuclei (%): 18% and 22%
  Population Tubulin-Different-Phenotype (%): 54% and 42%
  Total Cell Count: 215 and 165
[1]; [5]
  Population Apoptotic (%): 95%
  Population Fragmented Nuclei (%): 9% and 8%
  Population Healthy Nuclei (%): 12% and 13%
  Population Hoechst High Intensity Objects (%): 0%
  Population Membrane Permeable-Phenotype (%): 38% and 27%
  Population Mitochondria Different-Phenotype (%): 23% and 41%
  Population Mitotic Cells (%): 4%
  Population Normal (%): 99%
  Population Pyknosed Nuclei (%): 78% and 77%
  Population Tubulin-Different-Phenotype (%): 66% and 75%
  Total Cell Count: 174 and 211
[2]; [6]
  Population Apoptotic (%): 56% and 52%
  Population Fragmented Nuclei (%): 4% and 3%
  Population Healthy Nuclei (%): 76% and 80%
  Population Hoechst High Intensity Objects (%): 8% and 10%
  Population Membrane Permeable-Phenotype (%): 6% and 5%
  Population Mitochondria Different-Phenotype (%): 37% and 35%
  Population Mitotic Cells (%): 43% and 47%
  Population Normal (%): 91% and 89%
  Population Pyknosed Nuclei (%): 18% and 15%
  Population Tubulin-Different-Phenotype (%): 92% and 94%
  Total Cell Count: 417 and 613
[2]; [7]
  Population Apoptotic (%): 85% and 73%
  Population Fragmented Nuclei (%): 0% and 7%
  Population Healthy Nuclei (%): 79% and 71%
  Population Hoechst High Intensity Objects (%): 11% and 13%
  Population Membrane Permeable-Phenotype (%): 1%
  Population Mitochondria Different-Phenotype (%): 91% and 83%
  Population Mitotic Cells (%): 14% and 26%
  Population Normal (%): 88% and 86%
  Population Pyknosed Nuclei (%): 19% and 21%
  Population Tubulin-Different-Phenotype (%): 81% and 95%
  Total Cell Count: 238 and 269
[2]; [8]
  Population Apoptotic (%): 48% and 54%
  Population Fragmented Nuclei (%): 4% and 6%
  Population Healthy Nuclei (%): 85% and 82%
  Population Hoechst High Intensity Objects (%): 6% and 10%
  Population Membrane Permeable-Phenotype (%): 6%
  Population Mitochondria Different-Phenotype (%): 29% and 19%
  Population Mitotic Cells (%): 51% and 45%
  Population Normal (%): 93% and 89%
  Population Pyknosed Nuclei (%): 9% and 11%
  Population Tubulin-Different-Phenotype (%): 88% and 86%
  Total Cell Count: 566 and 806
[2]; [3]
  Population Apoptotic (%): 82% and 80%
  Population Fragmented Nuclei (%): 4%
  Population Healthy Nuclei (%): 75% and 72%
  Population Hoechst High Intensity Objects (%): 16% and 15%
  Population Membrane Permeable-Phenotype (%): 1% and 2%
  Population Mitochondria Different-Phenotype (%): 95% and 89%
  Population Mitotic Cells (%): 17% and 19%
  Population Normal (%): 83% and 84%
  Population Pyknosed Nuclei (%): 19% and 23%
  Population Tubulin-Different-Phenotype (%): 74% and 91%
  Total Cell Count: 248 and 263
[2]; [4]
  Population Apoptotic (%): 48% and 34%
  Population Fragmented Nuclei (%): 7% and 9%
  Population Healthy Nuclei (%): 87% and 85%
  Population Hoechst High Intensity Objects (%): 8% and 10%
  Population Membrane Permeable-Phenotype (%): 9% and 8%
  Population Mitochondria Different-Phenotype (%): 8% and 5%
  Population Mitotic Cells (%): 51% and 65%
  Population Normal (%): 91% and 89%
  Population Pyknosed Nuclei (%): 4%
  Population Tubulin-Different-Phenotype (%): 61% and 66%
  Total Cell Count: 894 and 1474
[2]; [5]
  Population Apoptotic (%): 79% and 78%
  Population Fragmented Nuclei (%): 3% and 1%
  Population Healthy Nuclei (%): 71% and 68%
  Population Hoechst High Intensity Objects (%): 19% and 12%
  Population Membrane Permeable-Phenotype (%): 4% and 1%
  Population Mitochondria Different-Phenotype (%): 82% and 86%
  Population Mitotic Cells (%): 20% and 21%
  Population Normal (%): 80% and 87%
  Population Pyknosed Nuclei (%): 24% and 29%
  Population Tubulin-Different-Phenotype (%): 84% and 89%
  Total Cell Count: 339 and 305
